# T1: Carbonic anhydrase (Candida albicans (strain SC5314 / ATCC MYA-2876) (Yeast)) (UniProt Q5AJ71)
# T1 sequence (whole entry): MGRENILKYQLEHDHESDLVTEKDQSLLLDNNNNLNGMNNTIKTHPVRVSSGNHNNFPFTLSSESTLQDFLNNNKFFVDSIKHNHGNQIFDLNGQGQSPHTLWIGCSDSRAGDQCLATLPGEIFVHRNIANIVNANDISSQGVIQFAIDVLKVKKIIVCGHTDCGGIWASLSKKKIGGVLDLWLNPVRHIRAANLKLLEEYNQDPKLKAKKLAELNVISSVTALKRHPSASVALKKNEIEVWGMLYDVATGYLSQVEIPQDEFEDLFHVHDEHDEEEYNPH
# T2: Carbonic anhydrase 2 (Cryptococcus neoformans) (UniProt Q3I4V7)
# T2 sequence (whole entry): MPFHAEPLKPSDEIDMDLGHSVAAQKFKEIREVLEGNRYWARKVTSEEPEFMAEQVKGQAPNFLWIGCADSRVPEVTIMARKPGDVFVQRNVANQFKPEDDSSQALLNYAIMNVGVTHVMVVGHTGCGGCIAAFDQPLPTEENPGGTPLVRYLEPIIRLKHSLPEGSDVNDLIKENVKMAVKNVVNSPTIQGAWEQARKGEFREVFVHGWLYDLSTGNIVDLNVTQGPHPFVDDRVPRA
# B1: Carbonic anhydrase (Candida albicans (strain SC5314 / ATCC MYA-2876) (Yeast)), Q5AJ71 (protein)
# chain: T1 sequence (whole entry)
# B2: Carbonic anhydrase 2 (Cryptococcus neoformans), Q3I4V7 (protein)
# chain: T2 sequence (whole entry)
# Experiments:
# [1] = molecular target: T1, Carbonic anhydrase (Candida albicans (strain SC5314 / ATCC MYA-2876) (Yeast)); test: Activation of Candida albicans beta-carbonic anhydrase Nce103 by stopped flow CO2 hydration assay
# Method in brief: (§1)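 Recombinant enzyme (prepared as in earlier work) preincubated with activator 15 min at room temperature. Stopped-flow CO2 hydration at 25 °C followed for 10 s, read with phenol red (0.2 mM) at 557 nm. Buffer was 20 mM Tris pH 8.3 with 20 mM NaClO4. CO2 ranged 1.7–17 mM. Initial velocity came from at least six traces of the first 5–10% of reaction, with the uncatalyzed rate subtracted. KA was fitted from activation versus activator concentration, using dilutions from a 10 mM aqueous stock. Mean of at least three determinations.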
# [2] = molecular target: T2, Carbonic anhydrase 2 (Cryptococcus neoformans); test: Activation of Cryptococcus neoformans beta-carbonic anhydrase Can2 by stopped flow CO2 hydration assay; method in brief: as §1
# [3] = substrate: NCCc1c[nH]cn1; settings: Candida albicans
# [4] = substrate: NCCc1c[nH]cn1; settings: Candida albicans; 10 uM
# [5] = substrate: NCCc1c[nH]cn1; settings: Cryptococcus neoformans
# [6] = substrate: NCCc1c[nH]cn1; settings: Cryptococcus neoformans; 10 uM
Molecule,KA [1] [µM],KA [2] [µM],further results
N[C@H](Cc1c[nH]c2ccccc12)C(=O)O,43,42.1,–
NCCN1CCOCC1,25.4,40.1,–
N[C@H](Cc1ccc(O)c(O)c1)C(=O)O,2.5,35.1,–
NCCc1c[nH]c2ccc(O)cc12,28.6,46.7,–
Nc1ccc(C[C@H](N)C(=O)O)cc1,23.7,30.4,–
N[C@@H](Cc1c[nH]c2ccccc12)C(=O)O,19.2,28.7,–
NCCc1ccccn1,30.2,46.3,–
NCc1ccccn1,29.1,47,–
CNC[C@@H](O)c1ccc(O)c(O)c1,13.2,32.8,–
N[C@@H](Cc1c[nH]cn1)C(=O)O,24.1,45,–
NCCc1c[nH]cn1,18.4,33.2,–
N[C@@H](Cc1ccc(O)c(O)c1)C(=O)O,0.96,43.3,–
N[C@H](Cc1c[nH]cn1)C(=O)O,19.5,47.2,–
N[C@H](Cc1ccccc1)C(=O)O,8.4,45.2,–
NCCc1ccc(O)c(O)c1,18.5,34.6,–
N[C@@H](Cc1ccc(O)cc1)C(=O)O,46.1,29.5,–
N[C@@H](Cc1ccccc1)C(=O)O,15.5,44.1,–
NCCN1CCNCC1,17.3,44.9,–
B1,–,–,Km [3]: 8.2 mM; kcat [3]: 8 ×10⁵ /s; kcat [4]: 20.1 ×10⁵ /s
B2,–,–,Km [5]: 9 mM; kcat [5]: 3.9 ×10⁵ /s; kcat [6]: 6.8 ×10⁵ /s
